Experiments:
[1] = test system: MS2 coat protein; assay: apparent Kd, MS2 coat protein; higher = weaker binding; RNA-MaP array; tryptophan 2.4 mM where present
How it was run: (§1)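 The titrant was SNAP-549-labelled MS2 coat protein, run from 0.7 or 1.5 nM in doubling steps to 3 µM. It was applied to designs transcribed by stalled E. coli RNA polymerase on Illumina sequencing-chip clusters, without ligand first and then with constant ligand, in 100 mM Tris-HCl pH 7.5, 80 mM KCl, 4 mM MgCl2, BSA, DTT, yeast tRNA and Tween-20. The apparent Kd is the median of filtered per-cluster binding-curve fits, with green signal normalised to red-channel RNA signal and control-cluster median Fmax.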

[2] = test system: MS2 coat protein; assay: apparent Kd, MS2 coat protein; higher = weaker binding; RNA-MaP array; theophylline 2 mM where present; settings: designed as: OFF switch for theophylline
How it was run: as §1

[3] = designed as: OFF switch for tryptophan, no ligand
[4] = ligand present: tryptophan, designed as: OFF switch for tryptophan
[5] = designed as: ON switch for tryptophan, no ligand
[6] = ligand present: tryptophan, designed as: ON switch for tryptophan

Sequence	apparent Kd [1, 3] [nM]	apparent Kd [1, 4] [nM]	apparent Kd [1, 5] [nM]	apparent Kd [1, 6] [nM]	also measured
UCGGUUUUCUACAUGAGGAUCACCCAUGUCCGAGGACCGGUACGGCCGCCACUCGCAAUCAAACAGACGUGGGCCAAAUUUGCGU	10	14.3	–	–	–
ACAUGACAACAUGAGGAUCACCCAUGUCAUCGAGGACCGGUACGGCCGCCACUCGGUCAAUAUGAUACUUGUCAUGAACAUGAGG	18.7	23.5	–	–	–
AAUAAUAGGUGAUCCUAACGAGUGGCAUAACGAGGACCGGUACGGCCGCCACUCGAACAUGAGGAUCACCCAUGUAGUCACUCGA	–	–	189	362	–
GAGUACACUACGGCCGCCACUCAAGGAGCUACAUAGCUCCUAGACAUGAGGAUCACCCAUGUACCGAGGACCGGGUAGAUCCUUA	–	–	187	97.3	–
ACAUGUUGGUGGUAUCUACGAAGGCGGAAACGAGGACCGGUACGGCCGCCACUCGGCGACAUGAGGAUCACCCAUGUGGUUAAGA	72	46.4	–	–	–
GCUAGGUCUACGGCCGCCACUAGACGUGGGUAAGACAUGAGGAUCACCCAUGUACUACAGGCGGAUAGGACCGGGUAGACCUAGC	–	–	114	14.3	–
UAACAUGAGGAUCACCCAUGUAUACUUAGUCGAGGACCGGUACGGCCGCCACUCGUACUUCAAGAUUUGGCGGAAAAUGUAUGUA	12.5	15.1	–	–	–
GGUUGAUGACAUGAGGAUCACCCAUGUAGGCGAGGACCGGUACGGCCGCCACUCGACAUGAGGAUCACCCAUGUCGGCGUCCGUG	15.2	26.2	–	–	–
UAAACUACACAUGAGGAUCACCCAUGUGGCCGAGGACCGGUACGGCCGCCACUCGUGUGUUAAUAAAAGAACCGCAAAGUUCUGU	–	–	268	83.3	–
GGGAGGGAGGCGGCCGCCACUGAUUUUCAUAUAUAUAUAACAUGAGGAUCACCCAUGUAGAUAUGCAGGACCGGGCCUUUUUUUU	–	–	20.5	17.6	–
CUGUGUCCUUCGGCCGCCACUACAUGAGGAUCACCCAUGUCGUUACGGCUCCCAAUGACGCUUUGUAGGACCGGGAAGGAGUAUG	10.3	15.8	–	–	–
GAUUAAACAUGAGGAUCACCCAUGUAUAUACGAGGACCGGUACGGCCGCCACUCGAAAACGAGUAUCCUCGAAUAAACAUGAUAA	–	–	37.2	67	–
CAAAAUUUAACGGCCGCCACUUACUCAUGAGGUAACAACAUGAGGAUCACCCAUGUUUGAGGAUCAAGGACCGGGUUAAAUUUUG	–	–	30.6	18.2	–
AACUACUCGAGGUGAUCCUACGAGUGGCAACGAGGACCGGUACGGCCGCCACUCGAAUAAACAUGAGGAUCACCCAUGUACAAAU	–	–	81	83.7	–
GGUAUGUAUUCGGAAACGAAUGCAUACCAACGAGGACCGGUACGGCCGCCACUCGGGCGGCGAUCACAUGAGGAUCACCCAUGUA	45.7	46.7	–	–	–
GGUAUGUAUUCGGAAACGAAUGCAUACCAACGAGGACCGGUACGGCCGCCACUCGGCGGCGAUCAACAUGAGGAUCACCCAUGUA	40.4	31	–	–	–
AGAUGAGUCACGGCCGCCACUCUUCACAGGUUCACCCUUGGUUAACAUGAGGAUCACCCAUGUGGGAGGACCGGGUGAUGAGCAU	13.7	33.4	–	–	–
GUUAUAUCAAAAGAUGUAACAGUGGGUGAACGAGGACCGGUACGGCCGCCACUCGGACAUGAGGAUCACCCAUGUCCAUGUGAAA	17.9	37.1	–	–	–
AAAACAUGAGGAUCACCACAUGACAUGAGGCGAGGACCGGUACGGCCGCCACUCGACAUACAUGAGGAUCACCCAUGUUUGUUGU	217	269	–	–	–
AUACAUGAGGAUCACCCAUGUCCUCGUGAUCGAGGACCGGUACGGCCGCCACUCGGUCCUCGCGAGGUGGAGUCAAAGACUCCAA	–	–	128	87.1	–
AGAUUCGACACGGCCGCCACUCGAGACGGAUUUCCGAGUGUCGAACAUGAGGAUCACCCAUGUCCGAGGACCGGGUGUUGAGUCU	32.2	401	–	–	–
GCUAGGUCUACGGCCGCCACUAGACGUGGGUAAGACAUGAGGAUCACCCAUGUACUACGGGCGCUUAGGACCGGGUAGACCUAGC	–	–	204	17.5	–
CUUAUAUAUACGGCCGCCACUUACUCAUGAGGUAACAACAUGAGGAUCACCCAUGUUUGAGGAUCAAGGACCGGGUAUAUAUAAG	–	–	25.3	18.2	–
AAUGGCCGUACCGGAAGGGUGAUCCUCAAACGAGGACCGGUACGGCCGCCACUCGAUAACAUGAGGAUCACCCAUGUAAUAAUAA	331	389	–	–	–
CAUGCCAGGGCGGCCGCCACUGUGGCUACGGUACAUGAGGAUCACCCAUGUUUGUGGUUGAUCUACAGGACCGGGCCCUAGCACG	–	–	118	238	–
CUACAUUUGUAGAAACCGGUCAACAAUAAUCGAGGACCGGUACGGCCGCCACUCGUAUAAUUUAUUACAUGAGGAUCACCCAUGU	–	–	13.7	13.8	–

Sequence	apparent Kd [1, 3] [nM]	apparent Kd [1, 4] [nM]	apparent Kd [1, 5] [nM]	apparent Kd [1, 6] [nM]	also measured
UCGGUGCUCUACAUGAGGAUCACCCAUGUCCGAGGACCGGUACGGCCGCCACUCGCAAUCAAACAGACGUGGGCCAACUUUGCGU	10.3	13.6	–	–	–
CCUAUCCAGUCGGCCGCCACUGACCAUUUGGAACAGUGGGUGAAAACAUGAGGAUCACCCAUGUACAGGACCGGGACUGUAUAGG	11.6	42	–	–	–
GCUACAUGAGGAUCACCCAUGUAUGCGAGUCGAGGACCGGUACGGCCGCCACUCGCUUAACAUGAGGAUCACCCAUGUUACUCGC	–	–	64.6	31.1	–
AGUAUUGGAAACAGUACUAGUGAUCCGGUCCGAGGACCGGUACGGCCGCCACUCGAAUUAAAUAAACAUGAGGAUCACCCAUGUA	16.8	46.1	–	–	–
AGCACUGUGACGGCCGCCACUACAUAAAUAGGGUGGUCAGGUUCAUUACAUGAGGAUCACCCAUGUAGGACCGGGUCUCAGUGCA	9.99	9.55	–	–	–
GGGUGGUAGGCGGCCGCCACUGAUUUUUAUUUAUAGAUGACAUGAGGAUCACCCAUGUUGAUAUGCAGGACCGGGCCUGUUGUUG	–	–	15.1	13.2	–
AGAUUCGACACGGCCGCCACUCGUGGAGGAUUUCCGAGUGUCGAACAUGAGGAUCACCCAUGUACGAGGACCGGGUGUUGAGUCU	28.4	234	–	–	–
AGUCUGGACUCGGCCGCCACUCGUGAUGCUUUGGCACAUGAGGAUCACCCAUGUGGUCGGCCUUAGAGGACCGGGAGUACCAGCU	–	–	56.4	12.9	–
CUAUAAGUACCGGUCCUCAGAUCCUCAUGACGAGGACCGGUACGGCCGCCACUCGAAACAUGAGGAUCACCCAUGUAAUAAUAUC	20.7	18.6	–	–	–
GCGCGGCGAGUGCGGCGUGUUCCGCUCCGUCGAGGACCGGUACGGCCGCCACUCGACAUGAGGAUCACCCAUGUCGCCGCGCGUC	12.1	12.3	–	–	–
AAUAACAUGAGGAUCACCCAUGUAAGUAAACGAGGACCGGUACGGCCGCCACUCGAAUAAAUAAAGUACCGGUAAGAUCCAUAGA	–	–	21.3	23.9	–
AUCUAUAGAGCGGCCGCCACUGAAUACAUGAGGAUCACCCAUGUAAUGUUAAGGUGGUCCUAGCUCAGGACCGGGCUCUAUAGAU	36.5	22.2	–	–	–
CUACAUUUGUAGAAACCGGUCACCAUUAUUCGAGGACCGGUACGGCCGCCACUCGUAUCAUGUGAUACAUGAGGAUCACCCAUGU	–	–	28.8	28.5	–
GGGCGCUAUCCCGCGAGGGAUAGCGUUCGUCGAGGACCGGUACGGCCGCCACUCGAACGAGUGGUGACAUGAGGAUCACCCAUGU	50.2	68.8	–	–	–
GUUAUAACAAAAGUUGUAACAGUGGGUGAACGAGGACCGGUACGGCCGCCACUCGGACAUGAGGAUCACCCAUGUCCAUGUGAAA	16.2	40.2	–	–	–
AGAUUCGACACGGCCGCCACUCUACACGGAUUUCCGAGUGUCGAACAUGAGGAUCACCCAUGUGGGAGGACCGGGUGUUGAGUCU	437	1030	–	–	–
AAUGGUCGUACUGGAAUGGUGAUCCUCAAACGAGGACCGGUACGGCCGCCACUCGAUAACAUGAGGAUCACCCAUGUAAUAAUAA	40.7	20.8	–	–	–
CGUAUUGGAAACAGUACGAGUGAUCCGGUCCGAGGACCGGUACGGCCGCCACUCGAAAAUAAAUAACAUGAGGAUCACCCAUGUA	16.7	23.9	–	–	–
UUUGUAAUUGUCUGGUAGAUUUAUUUAUUUCGAGGACCGGUACGGCCGCCACUCGUUAAUUACAUGAGGAUCACCCAUGUUAGCU	13.4	13.2	–	–	–
AGAUGAGUCACGGCCGCCACUCUUAUCAGGAUCACCCAUGGUUAACAUGAGGAUCACCCAUGUCUGAGGACCGGGUGAUGAGCAU	21.6	23.9	–	–	–
CACAGUGCGAAAUUGAAUUCGCACGAUCCUCGAGGACCGGUACGGCCGCCACUCGCGCGGGUCGUACAUGAGGAUCACCCAUGUC	–	–	257	368	–
ACAUUGCGCUCGGCCGCCACUGGCUUAUGAUUAUAAGCAUUAAUGAACAUGAGGAUCACCCAUGUCAGGACCGGGAGCGAACCAU	–	–	14	16.6	–
AAGGCACGAGACAUGAGGAUCACCCAUGUUCGAGGACCGGUACGGCCGCCACUCGGUGGACUCAUGGUAAAGCCGGUGAGCCAAA	–	–	19.4	37.2	–
GAUCAAAGAUCACAUGAGGAUCACCCAUGUCGAGGACCGGUACGGCCGCCACUCGCGGCGGUGAAAAUAGAUACAAAGUAUCUAU	77.6	347	–	–	–
AGCGACAUGCGUGAUACCAGCUACAUGAGGAUCACCCAUGUGAGUAGGAAACUACUGUGUAGCCCUUGGCAGCACAGUGCAUGUC	–	–	–	–	apparent Kd ([2]; no ligand): 10.5 nM; apparent Kd ([2]; ligand present: theophylline): 63.7 nM
ACGUCCGGGUUAAUCGUGGGCAUGGUCGAUACCAGUAUUUUAAUCUACCCUUGGCAGCGACAUGAGGAUCACCCAUGUGCGAUGA	–	–	–	–	apparent Kd ([2]; no ligand): 17 nM; apparent Kd ([2]; ligand present: theophylline): 35.5 nM

Reference: the EternaBench riboswitch data
